Experimental data from ChEMBL document CHEMBL1140052, “Novel insight in structure-activity relationship and bioanalysis of P-glycoprotein targeting highly potent tetrakishydroxymethyl substituted 3,9-diazatetraasteranes” (J Med Chem, 2008).
The source made the active and inactive calls. No cut-off for these calls is given here.

Experiments:
L5178Y [1] = experiment: Inhibition of P-glycoprotein expressed in mouse L5178Y cells measured by rhodamine 123 uptake assessed as fluorescence activity ratio relative to wild type mouse L5178 cells at 1 uM; assay type: cell-based
Summary of the method: (§1)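 Mouse T lymphoma parental L5178 and P-gp-expressing L5178Y cells at 2 × 10^6 cells/mL in serum-free McCoy's 5A medium. Compound added from DMSO stock, 10 min at rt. Rhodamine 123 then added (final 5.2 µM), 20 min at 37 °C. Two PBS washes, 1 × 10^4 cells read by flow cytometry. Ratio = subline/parental fluorescence, each corrected to its untreated control.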

L5178Y [2] = experiment: Inhibition of P-glycoprotein expressed in mouse L5178Y cells measured by rhodamine 123 uptake assessed as fluorescence activity ratio relative to wild type mouse L5178 cells at 10 uM; assay type: cell-based; summary of the method: as §1
Homo sapiens = species on record: Homo sapiens; experiment: Induction of p-glycoprotein expression in human EPG 85-257 cells after 72 hrs by Western blot analysis; assay type: functional, cell-based
Summary of the method: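 Gastric carcinoma cells seeded at 5 × 10^5 cells/well and cultured 72 h with compound. Cells washed twice, proteins extracted with Triton X-100 and denatured 10 min at 95 °C. Protein quantified by amido black at 630 nm. 20 µg run on SDS-PAGE (4% stacking/6% resolving) and blotted. Probed with C219 (1:100) and peroxidase anti-mouse IgG (1:10000), chemiluminescence read-out. Anti-actin (1:50000) as loading control.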

| SMILES | Ratio (L5178Y [1]) | Ratio (L5178Y [2]) | Activity (Homo sapiens) |
| --- | --- | --- | --- |
| OC[C@]12C3N(Cc4ccccc4)C4[C@](CO)(C5N(Cc6ccccc6)C1[C@]3(CO)[C@H](c1ccc(OCc3ccccc3)cc1)[C@@]45CO)[C@H]2c1ccc(OCc2ccccc2)cc1 | 3.3 | 47 | – |
| COc1ccc([C@H]2[C@@]3(CO)C4N(Cc5ccccc5)C5[C@]2(CO)C2N(Cc6ccccc6)C3[C@]4(CO)[C@H](c3ccc(OC)cc3)[C@@]52CO)cc1 | 4.3 | 57 | inactive |
| OC[C@]12C3N(Cc4ccccc4)C4[C@](CO)(C5N(Cc6ccccc6)C1[C@]3(CO)[C@H](c1cccc(OCc3ccccc3)c1)[C@@]45CO)[C@H]2c1cccc(OCc2ccccc2)c1 | 65 | 125 | – |
| OC[C@]12C3N(Cc4ccccc4)C4[C@](CO)(C5N(Cc6ccccc6)C1[C@]3(CO)[C@@H](c1ccccc1)[C@@]45CO)[C@@H]2c1ccccc1 | 4.1 | 29 | – |
| COc1ccc(CCN(C)CCCC(C#N)(c2ccc(OC)c(OC)c2)C(C)C)cc1OC (configuration not stated) | 2.1 | 4.1 | – |
| OC[C@]12C3N(Cc4cccc(OCc5ccccc5)c4)C4[C@](CO)(C5N(Cc6cccc(OCc7ccccc7)c6)C1[C@]3(CO)[C@@H](c1ccccc1)[C@@]45CO)[C@@H]2c1ccccc1 | 117 | 205 | – |
| COc1ccc(CN2C3[C@]4(CO)C5N(Cc6ccc(OC)cc6)C6[C@](CO)(C2[C@@]6(CO)[C@@H](c2ccccc2)[C@@]35CO)[C@H]4c2ccccc2)cc1 | 3.5 | 13 | – |
| OC[C@]12C3N(Cc4ccc(OCc5ccccc5)cc4)C4[C@](CO)(C5N(Cc6ccc(OCc7ccccc7)cc6)C1[C@]3(CO)[C@H](c1ccccc1)[C@@]45CO)[C@H]2c1ccccc1 | 2.3 | 28 | – |
